Sampled rows, rich in hits. Any-hit rate of the full collection: about 3%.
KCC2 mod – KCC2 cotransporter modulators, thallium flux, primary screen, cell-based, HEK293 KCC2, FluoZin-2 fluorescence, MLSMR. Solute carrier family 12 member 5 (Homo sapiens), Q9H2X9. KCC2 cells, thallium flux FluoZin-2 fluorescence. B-score of Tl+ flux slope (higher = more flux/activation; lower = inhibition) at 10 µM. 190,000 tested, 2.2% active;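 active means thallium flux slope and its plate-corrected score both differing from the plate sample mean at a set confidence after two filtering rounds, in either direction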;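 further: slope of fluorescence scaled to starting intensity during 10 to 20 s after thallium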
ROMK mod – ROMK potassium channel modulators, primary screen, cell-based, thallium flux, MLSMR library | 130,000 tested, 2% active | ATP-sensitive inward rectifier potassium channel 1 (Homo sapiens), P48048 | AID 1918, 2009 | B-score at 10 µM | Tet-inducible ROMK, thallium flux fluorescence; actives lie on both sides;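 active means signal ratio slope over the read window, or its plate-corrected B-score, at least 3 SD from the plate mean, either direction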;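 further: B-score of the F/F0 ratio slope over 7 to 12 s after thallium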
Rad51 HR inh – human RAD51 strand exchange inhibitors, primary screen, biochemical, fluorescence; hRad51 DNA strand exchange, fluorescence dequenching; inhibition, % at 10 µM; AID 1385, 2008; DNA repair protein RAD51 homolog 1 (Homo sapiens), Q06609; 200,000 tested, 0.085% active;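 active means inhibition above 40% at the single screening dose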;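 further: 0% = DMSO control wells and 100% = blanks with heterologous ssDNA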
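System: human Rad51 nucleoprotein filaments preassembled on unlabelled ssDNA. Reagent: labelled 47-mer dsDNA for strand exchange. Schedule: 30-min compound preincubation and 15-min exchange, both room temperature. Measured by: FRET fluorescence dequenching, excitation 485 nm, emission 520 nm. Read-out: Fluorescence-based percent inhibition, control- and blank-normalised. Benchmarks: plate controls and plate blanks.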
PKD1 kinase inh – inhibitors of human PKD1 kinase, biochemical, fluorescence polarization; inhibition, % (no concentration beside the values); PKD1 kinase fluorescence polarization assay; Serine/threonine-protein kinase D1 (Homo sapiens), Q15139; 200,000 tested, 0.056% active; AID 797, 2007; in the data active means inhibition above about 50%
Target sequence (Q15139 whole entry, looked up): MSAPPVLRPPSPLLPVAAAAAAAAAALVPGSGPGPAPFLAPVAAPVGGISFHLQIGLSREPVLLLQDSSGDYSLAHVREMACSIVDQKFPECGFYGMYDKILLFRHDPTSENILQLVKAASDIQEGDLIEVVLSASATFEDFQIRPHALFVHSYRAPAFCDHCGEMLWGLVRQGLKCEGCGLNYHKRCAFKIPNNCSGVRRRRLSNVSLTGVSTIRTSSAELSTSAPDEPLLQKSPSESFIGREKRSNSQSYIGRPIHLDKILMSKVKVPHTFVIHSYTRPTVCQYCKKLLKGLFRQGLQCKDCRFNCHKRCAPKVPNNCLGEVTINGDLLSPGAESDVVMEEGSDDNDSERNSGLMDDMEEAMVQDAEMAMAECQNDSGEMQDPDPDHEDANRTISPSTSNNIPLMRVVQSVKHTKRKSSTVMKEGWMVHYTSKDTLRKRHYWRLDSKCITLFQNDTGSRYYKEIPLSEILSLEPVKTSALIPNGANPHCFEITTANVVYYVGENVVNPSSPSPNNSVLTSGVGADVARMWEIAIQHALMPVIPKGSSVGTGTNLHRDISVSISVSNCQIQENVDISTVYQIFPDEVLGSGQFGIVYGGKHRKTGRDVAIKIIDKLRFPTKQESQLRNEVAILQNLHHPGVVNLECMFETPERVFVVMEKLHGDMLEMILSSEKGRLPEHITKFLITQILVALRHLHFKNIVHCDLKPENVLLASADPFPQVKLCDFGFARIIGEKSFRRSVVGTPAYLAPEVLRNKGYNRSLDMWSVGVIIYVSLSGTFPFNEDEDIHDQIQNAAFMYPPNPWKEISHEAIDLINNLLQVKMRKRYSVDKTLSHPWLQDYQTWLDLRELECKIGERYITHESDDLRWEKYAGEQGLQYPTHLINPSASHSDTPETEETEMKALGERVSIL
KCC2 secondary – KCC2 modulators in sodium-free buffer, confirmation, cell-based, HEK293 KCC2, thallium flux, secondary assay; shares compounds with KCC2 mod; FluoZin2 fluorescence; active compounds read high; normalised thallium flux (F/F0 slope) at 10 µM; 3,700 tested, 15% active; AID 1713, 2009;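 active means thallium flux slope above the same plate's solvent-only control mean plus 3 SD; inconclusive means the two replicate wells disagree; inactive means no significant difference from solvent-only control wells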
KCC2 bumet counter – thallium flux persisting under bumetanide in KCC2 cells, confirmation, counter-screen for KCC2 modulator project, cell-based, HEK293 KCC2, FluoZin2, secondary assay 3; shares compounds with KCC2 mod; HEK293-KCC2 + bumetanide/ouabain; active compounds read high; normalized thallium flux at 10 µM; 3,700 tested, 49% active;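 active means thallium entry rate above the same plate's blocked-transporter control wells by more than 3 SD; inconclusive means the two repeat wells disagree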;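 further: raw slope of fluorescence over initial fluorescence between 10 and 20 s after thallium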
KCC2 secondary2 – KCC2 modulators without ouabain present, confirmation, cell-based, HEK293 KCC2, thallium flux, FluoZin2, secondary assay 2; shares compounds with KCC2 mod; thallium flux FluoZin2 fluorescence; actives lie on both sides; F/F0 rise rate, 10–20 s post-thallium; normalized thallium flux at 10 µM; 3,700 tested, 23% active;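 active means thallium flux slope more than 3 SD above or below the plate's solvent-only control mean, mostly below; inconclusive means the two repeat wells disagreed; inactive means no significant shift from solvent-only controls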;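 further: raw slope with 0.1% DMSO as baseline and bumetanide as block control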
HEK293 Tl flux – thallium flux modulation in parental HEK cells, confirmation, counter-screen for KCC2 modulator project, cell-based, counterscreen 1. HEK293 parental cells, thallium flux FluoZin2, ouabain; baseline-ratio fluorescence slope, 10–20 s after thallium. shares compounds with KCC2 mod. thallium flux rate (normalised fluorescence) at 10 µM. 3,700 tested, 46% active;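 active means thallium flux rate significantly above the same plate's solvent-only control wells, beyond their mean plus 3 SD; inconclusive means the two replicate wells gave conflicting results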
KCC2 ouabain – KCC2 inhibitors and activators, ouabain retest, confirmation, HEK-KCC2 cells; shares compounds with KCC2 mod; HEK293-KCC2, thallium flux FluoZin2 fluorescence; bidirectional: low = inhibitor, high = activator; raw Tl+ flux slope (below DMSO = inhibition, above = activation) at 10 µM; 3,700 tested, 48% active; AID 1717, 2009;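 active means thallium flux slope beyond 3 SD from same-plate DMSO control mean in most replicates, usually higher, sometimes lower; inconclusive means repeat tests gave conflicting results; inactive means no significant difference from controls in most replicates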;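 further: slope of initial-normalized fluorescence between seconds 10 and 20 after thallium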
HEK293 Tl flux2 – native HEK Tl+ uptake effects, second counter-screen – HEK cells, counterscreen 2, counter-screen for KCC2 modulator project, confirmation; shares compounds with KCC2 mod; HEK293 parental, thallium flux FluoZin-2 fluorescence slope; thallium flux slope at 10 µM; 3,700 tested, 33% active; AID 1718, 2009;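 active means thallium flux slope above the same plate's solvent-control mean plus 3 SD in both duplicate wells; inconclusive means duplicate wells that disagreed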;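 further: run without ouabain in cells lacking the KCC2 cotransporter; slope of fluorescence scaled to its starting value between 10 and 20 s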
Active calls of the source: *.

For CC(/C=C1\SC(=S)N(NS(=O)(=O)c2ccc(C)cc2)C1=O)=C\c1ccccc1 the results were KCC2 mod 99*, KCC2 secondary 0.0065, KCC2 bumet counter 0.1*, KCC2 secondary2 0.072*, HEK293 Tl flux 0.083*, KCC2 ouabain 0.08* and HEK293 Tl flux2 0.071*.
Screening Cc1cccc(Nc2nnc(SCC(=O)Nc3cccc(S(=O)(=O)N4CCCCC4)c3)s2)c1 returned KCC2 mod -5.1*, PKD1 kinase inh 1, KCC2 secondary 0.0072, KCC2 bumet counter 0.0051, KCC2 secondary2 inconclusive, HEK293 Tl flux inconclusive, KCC2 ouabain 0.014* and HEK293 Tl flux2 0.0099.
`O=C(O)CCCCCN1C(=O)C2CCCCC2C1=O` (stereo not given) gave KCC2 mod -0.56, ROMK mod 0.7, Rad51 HR inh 0 and PKD1 kinase inh -2.
For COc1ccc(CCNC(=O)c2ccco2)cc1OC the results were KCC2 mod -1.4, ROMK mod -0.5, Rad51 HR inh -33 and PKD1 kinase inh 2.
Screening COc1cc(/C=C(\C#N)C(=O)N2CCOCC2)cc(Br)c1O returned KCC2 mod 0.19, Rad51 HR inh 0 and PKD1 kinase inh 3.
O=C(NN=C1CCCCCCCCCCC1)c1cccc(S(=O)(=O)N2CCOCC2)c1 was read as KCC2 mod -0.033, ROMK mod -0.061, Rad51 HR inh -1 and PKD1 kinase inh -6.
Cc1nnc(SCC(=O)NNC(=O)c2ccco2)n1-c1cccc(Cl)c1 was read as KCC2 mod -3.6*, ROMK mod 0.058, Rad51 HR inh 2, PKD1 kinase inh -5, KCC2 secondary 0.0094, KCC2 bumet counter inconclusive, KCC2 secondary2 0.03, HEK293 Tl flux 0.008, KCC2 ouabain 0.065 and HEK293 Tl flux2 inconclusive.
Screening O=C(CN1CCOCC1)NN1CC(=O)N(c2ccc(Cl)cc2)CC1=O returned KCC2 mod -0.5 and Rad51 HR inh -9.
For COc1cc(-c2nc(CN3CCCN(C(=O)c4ccco4)CC3)c(C)o2)ccc1F the results were KCC2 mod -0.78, Rad51 HR inh -7 and PKD1 kinase inh 0.
Screening COc1cccc(CNC(=O)CCC2CCCN(c3cc(C)nc(N4CCCC4)n3)C2)c1 (stereo not given) returned KCC2 mod -0.45, Rad51 HR inh -15 and PKD1 kinase inh 2.
For CC1=CC(C)(C)N(S(=O)(=O)c2ccc(F)cc2)c2ccc(C)cc21 the results were KCC2 mod -1.3, ROMK mod 0.53, Rad51 HR inh 3 and PKD1 kinase inh 7.
Cc1nc(CNC(=O)c2cc(COc3ccc(F)cc3Cl)on2)cs1 was read as KCC2 mod -4.6*, ROMK mod -0.57, PKD1 kinase inh -3, KCC2 secondary 0.0065, KCC2 bumet counter 0.0064, KCC2 secondary2 0.033, HEK293 Tl flux 0.0043, KCC2 ouabain 0.015* and HEK293 Tl flux2 0.011.
`Cc1ccc(C2(C(F)(F)F)NC(=O)N3CCCN=C3S2)cc1` (stereo not given) gave KCC2 mod 3.9*, Rad51 HR inh 5, PKD1 kinase inh -4, KCC2 secondary 0.0053, KCC2 bumet counter 0.0039, KCC2 secondary2 0.031, HEK293 Tl flux 0.0071, KCC2 ouabain 0.018 and HEK293 Tl flux2 0.0095.
`CC(=O)SCC(=O)N=c1sc2cc(F)ccc2n1C` gave ROMK mod -0.15, Rad51 HR inh 17, PKD1 kinase inh -4, KCC2 secondary 0.0069, KCC2 bumet counter 0.0059*, KCC2 secondary2 0.03, HEK293 Tl flux inconclusive, KCC2 ouabain 0.019 and HEK293 Tl flux2 0.011.
For COc1cc(C)ccc1S(=O)(=O)n1nc(C)cc1C the results were KCC2 mod 0.95, ROMK mod -0.64 and PKD1 kinase inh -6.
Screening CC(C)c1ccc(/C=N/NC(=O)c2ccccc2Cl)cc1 returned KCC2 mod -4.4*, Rad51 HR inh 7, PKD1 kinase inh 0, KCC2 secondary 0.0054, KCC2 bumet counter 0.005, KCC2 secondary2 0.024*, HEK293 Tl flux 0.0072, KCC2 ouabain inconclusive and HEK293 Tl flux2 0.01.
For Cc1nc(SCc2ccccc2)c([N+](=O)[O-])[nH]1 the results were KCC2 mod -5.2*, Rad51 HR inh -1, PKD1 kinase inh -4, KCC2 secondary 0.009, KCC2 bumet counter 0.0061, KCC2 secondary2 0.027*, HEK293 Tl flux 0.0039, KCC2 ouabain 0.014* and HEK293 Tl flux2 0.011.
Screening O=C(CCS(=O)(=O)c1ccc(Br)cc1)Nc1ccc(Br)cc1F returned KCC2 mod 0.23, ROMK mod -0.98, Rad51 HR inh -11 and PKD1 kinase inh -1.
Screening NC(=O)/C(=N\OC(=O)c1ccco1)c1nc(-c2ccc(Br)cc2)cs1 returned KCC2 mod 3.7*, PKD1 kinase inh -8, KCC2 secondary 0.0075, KCC2 bumet counter 0.013*, KCC2 secondary2 0.025*, HEK293 Tl flux 0.011*, KCC2 ouabain 0.018 and HEK293 Tl flux2 0.0087.
